{"source": "ChEMBL document CHEMBL5338759", "about": "“N-Phenyl-1-(phenylsulfonyl)-1H-1,2,4-triazol-3-amine as a New Class of HIV-1 Non-nucleoside Reverse Transcriptase Inhibitor” (J Med Chem, 2023)", "key": {"[1]": {"test": "Selectivity ratio of IC50 for antiviral activity against wild type HIV1 IIIB infected in human TZM-bl cells to IC50 for antiviral activity against HIV1 harboring A17 mutant infected in human TZM-bl cells", "assay_type": "toxicity, cell-based", "conditions": "human immunodeficiency virus 1; call rule not given here", "method_in_brief": "(§1)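 TZM-bl cells (2x10⁵/mL) with 15 µg/mL DEAE-dextran were infected with HIV-1 IIIB, A17 (K103N/Y181C) IIIB variant, or NL4-3-based NNRTI-resistant mutants. Compound was present at 0.05–500 nM (DMSO held constant, 0.005% or 0.05%) for 48 hr at 37°C, 5% CO₂.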"}, "[2]": {"test": "Selectivity ratio of IC50 for antiviral activity against wild type HIV1 IIIB infected in human TZM-bl cells to IC50 for antiviral activity against HIV1 harboring Y181C mutant infected in human TZM-bl cells", "assay_type": "toxicity, cell-based", "conditions": "human immunodeficiency virus 1", "method_in_brief": "as §1"}, "[3]": {"test": "Selectivity ratio of IC50 for antiviral activity against wild type HIV1 IIIB infected in human TZM-bl cells to IC50 for antiviral activity against HIV1 harboring L100I/K103N double mutant infected in human TZM-bl cells", "assay_type": "toxicity, cell-based", "conditions": "human immunodeficiency virus 1", "method_in_brief": "as §1"}, "TZM": {"test_system": "TZM", "test": "Cytotoxicity against human TZM-bl cells assessed as reduction in cell viability by MTS assay", "assay_type": "functional"}, "[4]": {"test": "Selectivity index, ratio of CC50 for cytotoxicity against human TZM-bl cells assessed as reduction in cell viability by MTS assay to EC50 for antiviral activity against HIV1 harboring A17 mutant infected in human TZM-bl cells", "assay_type": "toxicity, cell-based", "conditions": "read-out: Ratio CC50/EC50"}, "[5]": {"test": "Metabolic stability in mouse liver microsome measured up to 60 mins presence of NADPH", "assay_type": "ADME", "conditions": "microsomes, 1 h"}, "[6]": {"test": "Metabolic stability in human liver microsome measured up to 60 mins presence of NADPH", "assay_type": "ADME", "conditions": "microsomes, 1 h"}, "[7]": {"test": "Safety index, ratio of TC10 for neurotoxicity in mouse primary neurons assessed as loss of MAP-2 intensity to EC50 for antiviral activity against wild type HIV1 IIIB infected in human TZM-bl cells", "assay_type": "toxicity, cell-based", "method_in_brief": "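Primary neuronal cultures from cortex/hippocampus of E16 CD1 mouse embryos (>95% neurons). Cells were then methanol:acetic acid-fixed and MAP-2 stained, and intensity was image-quantified. S-index = TC10/(100×EC50 vs HIV-1 IIIB in TZM-bl).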"}, "[8]": {"test": "Cmax in BALB/c mouse plasma at 250 mg/kg, IG measured at 0.5 to 24 hrs by HPLC-MS analysis", "assay_type": "ADME, organism-based", "design": "time lower 0.5 hrs, dose 250 mg/kg, time upper 24 hrs, route ig", "conditions": "in vivo, po", "method_in_brief": "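Mice (~20 g; food withheld 1 h before and after dosing), single dose as 0.5 ml suspension in 1% CMC/0.05% Tween 80 by gavage. Three animals per time point (0.5–24 h). Heparinized plasma frozen at -20°C, quantified by UPLC-ESI(+)-QTOF-MS (EIC m/z 476.0691) against plasma-matrix standards. LLOQ 5 ng/ml, lower values set to 2.5 ng/ml. Noncompartmental analysis.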"}, "[9]": {"test": "Cmax in BALB/c mouse brain at 250 mg/kg, IG measured at 0.5 to 24 hrs by HPLC-MS analysis", "assay_type": "ADME, organism-based", "design": "time 0.5-24 hrs, dose 250 mg/kg, route ig", "conditions": "po", "method_in_brief": "(§2)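 Mice averaging 20 g (24 animals) were fasted 1 h before and 1 h after dosing. They received 250 mg/kg as 0.5 ml suspension in 1% CMC, 0.05% Tween 80 by intragastric intubation. Blood and brain were taken after decapitation at 0.5, 1, 2, 3, 5, 8 and 24 h (3 per time point). Plasma was frozen at -20°C and brain at -120 °C. Quantification was by UPLC-HRMS (ESI+, EIC m/z 476.0691) against plasma-matrix standards. Parameters were derived by noncompartmental analysis; LLOQ 5 ng/ml, with values below it set to 2.5.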"}, "[10]": {"test": "Half life in BALB/c mouse plasma at 250 mg/kg, IG measured at 0.5 to 24 hrs by HPLC-MS analysis", "assay_type": "ADME, organism-based", "conditions": "in vivo, po, time 0.5-24 hrs", "method_in_brief": "as §2"}, "[11]": {"test": "Half life in BALB/c mouse brain at 250 mg/kg, IG measured at 0.5 to 24 hrs by HPLC-MS analysis", "assay_type": "ADME, organism-based", "conditions": "in vivo, po, time 0.5-24 hrs", "method_in_brief": "as §2"}, "[12]": {"test": "Subacute toxicity in BALB/c mouse assessed as pathological change in kidney at 25 to 250 mg/kg, IG measured daily for 30 days by H and E staining based histological analysis", "assay_type": "organism-based", "conditions": "in vivo, po, 720 h, dose 25-250 mg/kg, time 30 day", "method_in_brief": "(§3)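 Male Balb/C mice (17 per group) received 25 or 250 mg/kg intragastrically in 1% starch gel once daily for 30 days, against starch gel controls. Internal organs were examined macroscopically after the study. Sections were paraffin-embedded and stained with hematoxylin and eosin.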"}, "[13]": {"test": "Subacute toxicity in BALB/c mouse assessed as pathological change in stomach at 25 to 250 mg/kg, IG measured daily for 30 days by H and E staining based histological analysis", "assay_type": "organism-based", "conditions": "in vivo, po, 720 h, dose 25-250 mg/kg, time 30 day", "method_in_brief": "as §3"}, "[14]": {"test": "Subacute toxicity in BALB/c mouse assessed as pathological change in liver at 25 to 250 mg/kg, IG measured daily for 30 days by H and E staining based histological analysis", "assay_type": "organism-based", "conditions": "in vivo, po, 720 h, dose 25-250 mg/kg, time 30 day", "method_in_brief": "as §3"}, "[15]": {"test": "Subacute toxicity in BALB/c mouse assessed as body weight gain at 25 to 250 mg/kg, IG measured daily for 30 days", "assay_type": "organism-based", "conditions": "in vivo, po, 720 h, dose 25-250 mg/kg, time 30 day", "method_in_brief": "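Male Balb/C mice (17 per group, initial weight 20.9 ± 0.8 g) were dosed intragastrically once daily for 30 days at 25 or 250 mg/kg. Doses were given as 2.5 or 25 mg/ml suspensions in 1% starch gel at 0.2 ml per 20 g; controls received starch gel alone. Weight, coat, mucous membranes and excretion were recorded throughout.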"}, "[16]": {"test": "Subacute toxicity in BALB/c mouse assessed as reduction in urea level at 25 to 250 mg/kg, IG measured daily for 30 days", "assay_type": "organism-based", "conditions": "in vivo, po, 720 h, dose 25-250 mg/kg, time 30 day", "method_in_brief": "(§4)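 Dosing was daily intragastric 25 or 250 mg/kg in 1% starch gel (0.2 ml/20 g) for 30 days in male Balb/C mice, 17 per group, with starch gel controls. After the final dose, mice were fasted for 2 h with water available, then bled. Serum was clotted for 30 min at room temperature and centrifuged at 3500 rpm. Total protein, urea, creatinine, AST, ALT and alkaline phosphatase were assayed and compared by Mann-Whitney with Holm-Šídák, p < 0.05.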"}, "[17]": {"test": "Subacute toxicity in BALB/c mouse assessed as reduction in […] level at 25 to 250 mg/kg, IG measured daily for 30 days", "assay_type": "organism-based", "conditions": "in vivo, po, 720 h, dose 25-250 mg/kg, time 30 day", "method_in_brief": "as §4"}, "[18]": {"test": "Subacute toxicity in BALB/c mouse assessed as reduction in alkaline phosphatase level at 250 mg/kg, IG measured daily for 30 days", "assay_type": "organism-based", "conditions": "in vivo, po, 720 h, time 30 day", "method_in_brief": "as §4"}, "[19]": {"test": "Subacute toxicity in BALB/c mouse assessed as reduction in WBC count at 25 to 250 mg/kg, IG measured daily for 30 days", "assay_type": "organism-based", "conditions": "in vivo, po, 720 h, dose 25-250 mg/kg, time 30 day"}, "[20]": {"test": "Subacute toxicity in BALB/c mouse assessed as reduction in platelets count at 25 to 250 mg/kg, IG measured daily for 30 days", "assay_type": "organism-based", "conditions": "in vivo, po, 720 h, dose 25-250 mg/kg, time 30 day"}, "[21]": {"test": "Subacute toxicity in BALB/c mouse assessed as effect on liver weight at 25 to 250 mg/kg, IG measured daily for 30 days", "assay_type": "organism-based", "conditions": "in vivo, po, 720 h, dose 25-250 mg/kg, time 30 day"}, "[22]": {"test": "Subacute toxicity in BALB/c mouse assessed as effect on heart weight at 25 to 250 mg/kg, IG measured daily for 30 days", "assay_type": "organism-based", "conditions": "in vivo, po, 720 h, dose 25-250 mg/kg, time 30 day"}}}
{"smiles": "N#C/C=C/c1ccc2c(S(=O)(=O)n3nc(Nc4ccc(C#N)c(Cl)c4)nc3N)cccc2c1", "values": [{"measurement": "Ratio IC50", "setting": "[1]", "value": 5.6}, {"measurement": "Ratio IC50", "setting": "[2]", "value": 16}, {"measurement": "Ratio IC50", "setting": "[3]", "value": 75}, {"measurement": "CC50", "setting": "TZM", "value": 4.8, "unit": "µM"}, {"measurement": "selectivity ratio", "setting": "[4]", "value": 1200}, {"measurement": "Stability", "setting": "[5]", "value": "Stable"}, {"measurement": "Stability", "setting": "[6]", "value": "Stable"}, {"measurement": "Ratio", "setting": "[7]", "value": "Not Active"}, {"measurement": "Cmax", "setting": "[8]", "value": 81.4, "unit": "ng/mL"}, {"measurement": "Cmax", "setting": "[9]", "value": 40.3, "unit": "ng/100 mg"}, {"measurement": "t1/2", "setting": "[10]", "value": 7.7, "unit": "h"}, {"measurement": "t1/2", "setting": "[11]", "value": 11.5, "unit": "h"}, {"measurement": "Activity", "setting": "[12]", "value": "Non-Toxic"}, {"measurement": "Activity", "setting": "[13]", "value": "Non-Toxic"}, {"measurement": "Activity", "setting": "[14]", "value": "Toxic"}, {"measurement": "Activity", "setting": "[15]", "value": "Non-Toxic"}, {"measurement": "Activity", "setting": "[16]", "value": "Non-Toxic"}, {"measurement": "Activity", "setting": "[17]", "value": "Non-Toxic"}, {"measurement": "Activity", "setting": "[18]", "value": "Non-Toxic"}, {"measurement": "Activity", "setting": "[19]", "value": "Non-Toxic"}, {"measurement": "Activity", "setting": "[20]", "value": "Non-Toxic"}, {"measurement": "Activity", "setting": "[21]", "value": "Non-Toxic"}, {"measurement": "Activity", "setting": "[22]", "value": "Non-Toxic"}]}
